From ChEMBL document CHEMBL1156156, “Conformationally-restricted amino acid analogues bearing a distal sulfonic acid show selective inhibition of system x(c)(-) over the vesicular glutamate transporter” (Bioorg Med Chem Lett, 2010) come the findings set out here.

In assay [1] the target is T1, Cystine/glutamate transporter (Homo sapiens, UniProt Q9UPY5).
T1 sequence (Q9UPY5 whole entry): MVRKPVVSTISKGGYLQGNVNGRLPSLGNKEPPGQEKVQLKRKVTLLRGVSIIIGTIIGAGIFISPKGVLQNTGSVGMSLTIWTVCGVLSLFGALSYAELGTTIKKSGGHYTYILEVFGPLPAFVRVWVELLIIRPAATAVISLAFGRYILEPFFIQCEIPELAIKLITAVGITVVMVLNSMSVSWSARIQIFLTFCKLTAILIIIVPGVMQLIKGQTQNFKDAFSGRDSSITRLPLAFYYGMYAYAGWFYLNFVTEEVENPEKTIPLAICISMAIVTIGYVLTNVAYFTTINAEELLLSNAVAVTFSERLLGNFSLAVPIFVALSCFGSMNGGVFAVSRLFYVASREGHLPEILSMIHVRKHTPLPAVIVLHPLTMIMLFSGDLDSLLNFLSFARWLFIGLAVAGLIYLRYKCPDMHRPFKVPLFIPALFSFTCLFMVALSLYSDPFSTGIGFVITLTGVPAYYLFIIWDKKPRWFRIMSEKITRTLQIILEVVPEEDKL
The experiment in a line: Inhibition of amino acid transport system xc-. The procedure, abridged: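 Cells were given 100 μM ³H-L-glutamate plus 500 μM inhibitor, and uptake ran for 5 min. Wells were rinsed three times with 0°C HBHS, and cells were lysed in 0.4 M NaOH for 24 h. Acetic acid was added to a lysate aliquot, and radioactivity was counted against background.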

In assay [2] the target is T2, Cystine/glutamate transporter (Homo sapiens) (UniProt Q9UPY5).
T2 sequence (whole entry): T1 sequence (Q9UPY5 whole entry)
The assay can be described thus: Inhibition of amino acid transport system xc- in human SNB19 cells assessed as [3H]L-glutamate uptake at 500 uM after 24 hrs by liquid scintillation counting. Format: cell-based. The settings on record: SNB-19. The method, boiled down: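 Uptake begun by adding ³H-L-glutamate (100 μM) with inhibitor (500 μM) to the wells and run for 5 min. Wells rinsed three times with 0°C HBHS, and cells lysed in 0.4 M NaOH for 24 h. A 200 μl aliquot was acidified with acetic acid and radioactivity counted against background.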

For the next assay, the species on record is Rattus norvegicus. The assay can be described thus: Inhibition of VGLUT in rat brain synaptic vesicles assessed as [3H]L-glutamate uptake at 5 mM after 24 hrs by liquid scintillation counting. Format: tissue-based. The procedure, abridged: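 Vesicular uptake used 250 μM L-glutamate as substrate, with inhibitor at 5 mM.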
A short description of assay [3]: Inhibition of VGLUT.

As usually defined, the IC50 is the point on the concentration scale where inhibition reaches its midpoint. A lower IC50 goes with higher potency.

In the case of `N[C@H](C(=O)O)c1ccc(C(=O)O)cc1`, half-maximal inhibition in assay [1] (IC50) was put at 5 µM. That is a single-digit micromolar value. Take `Cc1cc(C(N)C(=O)O)sc1C` (stereo unspecified): the Drug uptake came out at 73% in assay [2] and 57% in the assay listed under Rattus norvegicus.

On to `N[C@@H](COS(=O)(=O)O)C(=O)O`, for which half-maximal inhibition in assay [1] (IC50) was put at 26 µM. Regarding `NC(C(=O)O)c1c[nH]cn1` (stereo unspecified), the Drug uptake was found to be 96% in assay [2] and 95% in the assay listed under Rattus norvegicus.

In assay [1], `N[C@@H](Cn1oc(=O)[nH]c1=O)C(=O)O` [QUISQUALATE] returned a 50% inhibitory concentration (IC50) of 5 µM. Compound `Cc1cc(-c2ccc(/N=N/c3c(S(=O)(=O)O)cc4cc(S(=O)(=O)O)cc(N)c4c3O)c(C)c2)ccc1/N=N/c1c(S(=O)(=O)O)cc2cc(S(=O)(=O)O)cc(N)c2c1O` [TRYPAN BLUE] showed a half-maximal inhibitory concentration (IC50) in assay [3] of 0.05 µM. On to `N[C@@H](CS)C(=O)O`, for which the Drug uptake in assay [2] worked out at 22%. For `N[C@@H](CCS(=O)(=O)O)C(=O)O`, in assay [1], the IC50 amounted to 35 µM. Consider `NC(C(=O)O)c1ccc(-c2ccc(C(=O)O)cc2)cc1` (stereo unspecified), for which the Drug uptake in assay [2] stood at 27%; in the assay listed under Rattus norvegicus, 75%. For `N[C@H](Cc1ccc(S(=O)(=O)O)cc1)C(=O)O`, the figures for the Drug uptake (in assay [2]; in the assay filed under Rattus norvegicus) were 101% and 102%, respectively.

For `NC(C(=O)O)c1ccc(S(=O)(=O)O)s1` (stereo unspecified), the results for the Drug uptake (in assay [2]; in the assay listed under Rattus norvegicus) were 26% and 81%, respectively.

Take `NC(Cc1ccc(Br)cc1S(=O)(=O)O)C(=O)O` (stereo unspecified): the Drug uptake was 83% in assay [2] and 77% in the assay filed under Rattus norvegicus. Take `Nc1c(/N=N/c2ccc(-c3ccc(/N=N/c4cc(S(=O)(=O)O)c5ccccc5c4N)cc3)cc2)cc(S(=O)(=O)O)c2ccccc12`: the Drug uptake in the assay filed under Rattus norvegicus was 31%.

In the case of `N[C@H](C(=O)O)c1ccc(S(=O)(=O)O)cc1`, the values for the Drug uptake (in assay [2]; in the assay listed under Rattus norvegicus) were 55% and 105%, respectively.

With `Cc1c(C(=O)O)sc(N)c1C(=O)O`, the values for the Drug uptake (in assay [2]; in the assay filed under Rattus norvegicus) were 57% and 44%, respectively. Taken in the same sequence, the figures for `N[C@@H](C(=O)O)c1ccc(S(=O)(=O)O)cc1` were 98% and 108%. On the same counts, the results for `N[C@@H](C(=O)O)c1ccc(S(=O)(=O)O)s1` are 55% and 104%. Taken in the same sequence, the figures for `NC(C(=O)O)c1ccc(-c2cccs2)s1` (stereo unspecified) were 69% and 53%.

For the compound `N[C@H](C(=O)O)c1ccc(S(=O)(=O)O)s1`, the Drug uptake in assay [2] worked out at 32%; in the assay listed under Rattus norvegicus, 92%. On the same counts, the results for `NC(C(=O)O)c1ccc(Br)s1` (stereo unspecified) are 83% and 37%. For the compound `NC(C(=O)O)c1csc2ccccc12` (stereo unspecified), the Drug uptake in assay [2] was 53%; in the assay filed under Rattus norvegicus it was 31%. For `CC(N)(Cc1ccc(S(=O)(=O)O)cc1)C(=O)O` (stereo unspecified), the Drug uptake in assay [2] came out at 106%; in the assay filed under Rattus norvegicus, 98%. On the same counts, the results for `Cc1csc(C(=O)O)c1N` are 83% and 91%. Consider `N[C@@H](Cc1ccc(S(=O)(=O)O)cc1)C(=O)O`, for which the Drug uptake was 90% in assay [2] and 131% in the assay filed under Rattus norvegicus.
